KCNK3 inh = human KCNK3 channel inhibitors, primary screen, CHO cells, FluxOR thallium flux, B-score. Potassium channel subfamily K member 3 (Homo sapiens), O14649. 340,000 tested, 0.84% active. B-score at 10 µM. FluxOR fluorescence; stronger effect = lower value. AID 602410, 2012;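 active = B-score under library mean minus 4 SD, starting fluorescence ratio at most library mean plus 5 SD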;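 also: more negative B-score means stronger inhibition of thallium flux through KCNK3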
Kir21 inh = inhibitors of mouse Kir2.1 inward-rectifier potassium channel; AID 1672, 2009; 310,000 tested, 0.85% active; Inward rectifier potassium channel 2 (Mus musculus), P35561; B-score at 10 µM; HEK293-Kir2.1, FluxOR thallium flux fluorescence; stronger effect = lower value;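 active = fluorescence ratio B-score at or below minus 3 SD of library scores, with starting-brightness B-score within 2 SD, cut at about -4.2 in these data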;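 also: channel flux triggered by added potassium and thallium sulfate stimulus; B-score of peak minus minimum fluorescence over baseline after thallium stimulus; more negative B-score means stronger Kir2.1 block with less thallium influx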
KCNK9 block = KCNK9 potassium channel inhibitors, primary screen, HEK293 cells, thallium flux | AID 488922, 2010 | Potassium channel subfamily K member 9 (Homo sapiens), Q9NPC2 | FluxOR thallium flux fluorescence; stronger effect = lower value | 310,000 tested, 1.2% active | B-score at 10 µM;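 active = ratio B-score over 3 SD below the library mean, with starting fluorescence within 5 SD of its mean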;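 also: negative B-score means less thallium flux so channel inhibition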
Target sequence (Q9NPC2 whole entry, looked up): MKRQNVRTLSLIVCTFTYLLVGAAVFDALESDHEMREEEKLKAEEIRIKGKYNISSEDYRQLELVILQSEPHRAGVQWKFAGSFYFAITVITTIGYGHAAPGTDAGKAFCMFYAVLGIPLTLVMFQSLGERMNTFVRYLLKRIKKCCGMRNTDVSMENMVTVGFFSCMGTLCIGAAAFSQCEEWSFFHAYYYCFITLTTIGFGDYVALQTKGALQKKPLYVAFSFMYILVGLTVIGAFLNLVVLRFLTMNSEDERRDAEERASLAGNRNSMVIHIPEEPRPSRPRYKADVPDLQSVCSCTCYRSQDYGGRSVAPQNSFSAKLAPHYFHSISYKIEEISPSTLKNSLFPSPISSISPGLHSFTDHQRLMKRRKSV
hERG rescue = hERG rescue from dofetilide block, primary screen, cell-based, CHO-hERG, FluxOR thallium flux, dofetilide IC70; AID 1511, 2009; 310,000 tested, 0.51% active; dofetilide IC70 present; activation (rescue from dofetilide block), less the hit threshold, % at 10 µM;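 active = activation above the mean of controls blocked by dofetilide plus 5 SD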;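 also: thallium influx through hERG after potassium depolarization seen as dye fluorescence rise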
KCNQ1 block = inhibitors of human KCNQ1 channel, primary screen, cell-based, thallium flux, high-throughput; Potassium voltage-gated channel subfamily KQT member 1 (Homo sapiens), P51787; B-score at 10 µM; CHO-K1 KCNQ1, FluxOR thallium flux fluorescence; stronger effect = higher value; 310,000 tested, 1.3% active; AID 2642, 2010;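 active = compounds whose thallium flux B-score, printed positive for inhibition, exceeds three library SD while starting fluorescence stays within three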;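 also: channel opened by potassium depolarization with thallium stimulus after 20 min compound exposure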
KCNQ1 pot = potentiators or activators of KCNQ1 channel, primary screen, cell-based, thallium flux, high-throughput; Potassium voltage-gated channel subfamily KQT member 1 (Homo sapiens), P51787; B-score at 10 µM; 310,000 tested, 0.35% active; CHO-K1 KCNQ1, thallium flux FluxOR fluorescence; stronger effect = higher value;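 active = fluorescence ratio B-score, a plate-corrected score, at least three library SD, with initial intensity B-score within 5 SD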
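assay system = KCNQ1-transfected CHO-K1 cells | medium = assay buffer with matched DMSO | probe or stimulus = depolarizing K+/Tl+ stimulus, K2SO4 and Tl2SO4 each 12.5 mM in 5x stock | dosing = single dose | incubation = dye 90 min, compound 20 min, room temperature | detection = kinetic FluxOR fluorescence, 10 s baseline plus 110 s post-stimulus | evaluation = ratio B score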
KCNK3 inh conf = retest of human KCNK3 channel inhibitors, confirmation, CHO cells, FluxOR thallium flux, triplicate; shares compounds with KCNK3 inh; FluxOR fluorescence; 0% buffer, 100% carvedilol maximal block; 2,400 tested, 99% active; ratio percent of control, % at 10 µM;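 active = ratio percent of control, averaged over triplicates, above buffer control mean plus 5 SD, cut at about 64% in these data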;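 also: ratio is the fluorescence rise from min to max over baseline after thallium stimulus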
KCNK3 noninduced = thallium flux inhibition in non-induced cells, primary screen, counter-screen for KCNK3 inhibitor project, cell-based, non-induced KCNK3 line, FluxOR thallium, triplicate; AID 651747, 2012; shares compounds with KCNK3 inh; non-induced KCNK3 parental cells; stronger effect = lower value; thallium flux ratio (lower = more inhibition) at 10 µM; 2,400 tested, 40% active;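 active = thallium flux ratio, averaged over three wells, more than 5 SD below the buffer control mean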;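 also: host cells are CHO cells without KCNK3 induction; ratio is peak minus trough fluorescence over baseline then normalized to buffer controls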
* = called active by the depositor; i = inactive; . = no result given. This is a sample that favours compounds with a hit; in the whole collection about 3.7% have one here.

SMILES	KCNK3 inh	Kir21 inh	KCNK9 block	hERG rescue	KCNQ1 block	KCNQ1 pot	KCNK3 inh conf	KCNK3 noninduced
O=C(Nc1ccccc1N1CCOCC1)c1cc2c(s1)CCCCC2	-10*	0.4	i	-5	i	i	118*	i
Cc1cc(/C=C(\C#N)C(=O)OCC(=O)NC(=O)NC(C)(C)C)c(C)n1CCC(C)C	-8.7*	-0.02	i	-3	i	i	125*	i
CCc1ccccc1N(C)S(=O)(=O)c1ccc(-c2cc(C)no2)s1	-9.9*	0.97	i	-6	i	i	113*	i
CC(C)CC1c2[nH]c3ccccc3c2CCN1C(=O)CCC(=O)N(C)C (stereo unspecified)	i	-1.3	i	-8	i	i	.	.
CCCCOc1ccc(-c2nnn(C(C)(C)C(=O)OC)n2)cc1	-11*	-0.9	-6.6*	-9	i	i	96*	i
Nc1nc(NCCc2ccccc2)nc(NCc2ccccc2)c1[N+](=O)[O-]	i	0.33	i	-11	i	i	.	.
CC(=O)Oc1ccc(C(=O)Nc2cccc(-c3nnc(-c4ccco4)o3)c2)cc1	-9.3*	-0.01	i	-12	i	i	85*	i
Cc1cc(-n2cnnn2)cc(C)c1S(=O)(=O)NCCOc1ccccc1	i	-0.2	i	-12	i	i	.	.
Cc1cc(-c2nnc(CCC(=O)NC(Cc3ccccc3)c3ccccc3)o2)no1 (stereo unspecified)	i	-0.21	i	-12	i	i	.	.
Cc1cc2oc(C(=O)N(Cc3ccccc3)C3CCS(=O)(=O)C3)c(C)c2cc1C (stereo unspecified)	-11*	-1.6	i	-14	i	i	92*	i
COc1ccc(CN(C)CC(=O)Nc2cccc3ccccc23)cc1F	-11*	1.2	i	-14	i	i	91*	i
CCOc1ccc(S(=O)(=O)N2CCCCC2)cc1NS(=O)(=O)c1cccs1	i	.	.	.	.	.	.	.
O=C(NCCCSc1ccccc1)c1cc(Br)ccc1O	-8.8*	-0.73	i	-15	i	i	151*	0.12*
COc1cc2c(cc1OC)C(c1ccccc1)N(C(=O)c1ccco1)CC2 (stereo unspecified)	-11*	-0.86	i	-13	i	i	97*	i
COc1ccc(Cl)cc1C(=O)NCCCSc1ccccc1	-9.2*	-0.32	i	-7	i	i	112*	0.16*
COc1ccc(Cl)cc1NC(=O)CN(C)CC(=O)Nc1ccccc1C(F)(F)F	-9.1*	0.2	i	-21	i	i	102*	i
Oc1ccc(Cl)cc1-c1cc(-c2cccc(Br)c2)n[nH]1	i	-0.02	i	-4	i	i	.	.
COc1ccccc1CC(=O)N(Cc1ccccc1)c1cccc(C)c1	-12*	-2	i	-11	i	i	103*	0.15*
CCOc1c2ccc(C(=O)NCc3ccc(C(F)(F)F)cc3C(F)(F)F)cc2nn1C	i	-0.76	i	-4	i	i	.	.
